{"data": "Published values pooled from the literature", "note": "Compare with care: the assays were run in different laboratories."}
{"Structure (SMILES)": "CC(C)(C)c1ccc(O)c(CN(Cc2cc(C(C)(C)C)ccc2O)C2CCC(NC(N)=O)CC2)c1 (centres unmarked)", "test system": "male C57BL/6 mouse, brain", "setting": "intraperitoneal, 10 mg/kg, single dose", "endpoint": "half-life", "value": "7.08 h"}
{"Structure (SMILES)": "O=c1nc(N2CCN(CC3CCCCC3)CC2)sc2c([N+](=O)[O-])cc(C(F)(F)F)cc12", "test system": "CD-1 mouse, lung", "setting": "oral, 100 mg/kg, 15 min", "endpoint": "concentration", "value": "0.431 µg/mL"}
{"Structure (SMILES)": "CC(C)CN(C[C@@H](O)[C@H](Cc1ccccc1)NC(=O)O[C@H]1CO[C@H]2OCC[C@H]21)S(=O)(=O)c1ccc(N)cc1", "test system": "BALB/c mouse, plasma", "setting": "intravenous, 2.5 mg/kg, 6 h", "endpoint": "concentration", "value": "0.00419 µg/mL"}
{"Structure (SMILES)": "CC(C)Oc1cccc(-c2cnc(N3CCC(C(N)=O)CC3)s2)c1", "test system": "male Swiss mouse, plasma", "setting": "oral, 30 mg/kg, 8 h, single dose", "endpoint": "concentration", "value": "0.00849 µg/mL"}
{"Structure (SMILES)": "c1cnc2ccc(Nc3nc(NC4CC4)c4nc[nH]c4n3)cc2c1", "test system": "human, plasma", "setting": "oral, 400 mg/m², patients", "endpoint": "MRT(0-t)", "value": "6.8 h"}
{"Structure (SMILES)": "CC(C)(O)c1ccccc1-c1ccc2[nH]c(/C=C/c3ccc(C(F)(F)F)cc3)nc2c1", "test system": "male human, plasma", "setting": "oral, 5 mg, single dose, fasted, healthy volunteers", "endpoint": "MRT", "value": "43.6 h"}
{"Structure (SMILES)": "CC(C)(Nc1nc(-c2ccccn2)nc2ccccc12)c1ccccn1", "test system": "female BALB/c mouse, plasma", "setting": "oral, 50 mg/kg, 2 h", "endpoint": "concentration", "value": "4.23 µg/mL"}
{"Structure (SMILES)": "O=C(O)C1CCN(c2ncc(-c3ccc4c(c3)OCCCO4)s2)CC1", "test system": "male Swiss mouse, plasma", "setting": "oral, 30 mg/kg, 24 h, single dose", "endpoint": "concentration", "value": "1.57 µg/mL"}
